# From ChEMBL document CHEMBL3112466, “Structure-activity relationship analysis of imidazoquinolines with Toll-like receptors 7 and 8 selectivity and enhanced cytokine induction” (J Med Chem, 2014)
# Active and inactive are the calls of the source. The rule behind the calls is not given here.
# What was measured:
# [1] = target: T1, TLR7 and TLR8 (Mus musculus) (UniProt P58681+P58682); assay: Agonist activity at TLR7/TLR8 in C57BL/6 mouse BMDC assessed as induction of IL-1beta production at 30 uM after 3 days by flow cytometric analysis; type: protein assay
# Method in brief: (§1)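 BMDCs from femoral marrow of 6−8-week C57BL/6 mice; red cells lysed (0.83% NH₄Cl, 0.1% KHCO₃, 0.009% EDTA); 5 million cells per well cultured six days in complete RPMI with mouse GM-CSF 20 ng/mL. Stimulated with 30 μM compound for 3 days; supernatant cytokines quantified by flow cytometric bead array; measured in triplicate.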
# [2] = target: T1, TLR7 and TLR8 (Mus musculus); assay: Agonist activity at TLR7/TLR8 in C57BL/6 mouse BMDC assessed as induction of IL-12p40 production at 30 uM after 3 days by flow cytometric analysis; type: protein assay; method in brief: as §1
# [3] = target: T1, TLR7 and TLR8 (Mus musculus); assay: Agonist activity at TLR7/TLR8 in C57BL/6 mouse BMDC assessed as induction of IL-10 production at 30 uM after 3 days by flow cytometric analysis; type: protein assay; method in brief: as §1
# [4] = target: T1, TLR7 and TLR8 (Mus musculus); assay: Agonist activity at TLR7/TLR8 in C57BL/6 mouse BMDC assessed as induction of TNF-alpha production at 30 uM after 3 days by flow cytometric analysis; type: protein assay; method in brief: as §1
# [5] = target: T2, Toll-like receptor 8 (Homo sapiens, UniProt Q9NR97); assay: Agonist activity at human TLR-8 expressed in HEK293 cells after 24 hrs by SEAP reporter gene assay; type: cell-based
# T2 sequence (Q9NR97 whole entry): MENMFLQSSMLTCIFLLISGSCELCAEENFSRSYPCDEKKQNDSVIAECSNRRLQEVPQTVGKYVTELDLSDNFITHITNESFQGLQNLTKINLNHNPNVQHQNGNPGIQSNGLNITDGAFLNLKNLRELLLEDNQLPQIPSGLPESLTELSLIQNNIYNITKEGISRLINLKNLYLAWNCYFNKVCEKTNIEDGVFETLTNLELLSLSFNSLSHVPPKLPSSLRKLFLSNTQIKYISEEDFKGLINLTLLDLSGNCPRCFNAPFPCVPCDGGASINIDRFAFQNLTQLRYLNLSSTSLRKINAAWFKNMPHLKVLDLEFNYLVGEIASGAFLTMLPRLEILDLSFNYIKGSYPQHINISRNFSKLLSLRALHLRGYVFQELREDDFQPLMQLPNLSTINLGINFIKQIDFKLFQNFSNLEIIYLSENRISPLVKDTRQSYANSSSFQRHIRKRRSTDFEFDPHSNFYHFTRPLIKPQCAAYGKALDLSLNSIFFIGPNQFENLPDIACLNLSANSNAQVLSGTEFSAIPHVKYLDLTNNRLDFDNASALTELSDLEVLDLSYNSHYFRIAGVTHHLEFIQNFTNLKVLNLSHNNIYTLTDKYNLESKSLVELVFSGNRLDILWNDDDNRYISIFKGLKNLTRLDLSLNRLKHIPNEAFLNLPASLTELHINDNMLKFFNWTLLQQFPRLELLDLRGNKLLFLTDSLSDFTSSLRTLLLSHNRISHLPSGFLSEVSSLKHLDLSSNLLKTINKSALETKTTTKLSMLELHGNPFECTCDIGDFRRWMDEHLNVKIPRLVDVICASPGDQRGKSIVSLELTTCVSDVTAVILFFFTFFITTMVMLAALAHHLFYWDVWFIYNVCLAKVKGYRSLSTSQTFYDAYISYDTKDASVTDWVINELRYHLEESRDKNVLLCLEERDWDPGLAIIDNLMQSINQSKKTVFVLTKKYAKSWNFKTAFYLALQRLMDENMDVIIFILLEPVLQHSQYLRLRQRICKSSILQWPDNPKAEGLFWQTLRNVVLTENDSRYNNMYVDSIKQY
# Method in brief: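 HEK-293 cells transfected with human TLR-7 or TLR-8 plus NF-κB-inducible SEAP reporter; stimulated with 30 μM compound in DMEM/10% FBS for 24 h. Supernatant incubated with Quanti-blue substrate 1 h at 37 °C; SEAP read as absorbance at 650 nm.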
# [6] = target: T3, TLR7 and TLR8 (Homo sapiens) (UniProt Q9NYK1+Q9NR97); assay: Agonist activity at TLR7/TLR8 in human PBMC assessed as induction of IFN-alpha production at 22.5 uM after 24 hrs by ELISA; type: protein assay
# Method in brief: (§2)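 PBMCs isolated by Ficoll from three independent donors, plated in triplicate at 5 × 10⁵ cells per well, exposed to 22.5 μM compound for 24 h. Medium assayed for TNF-α and IFN-γ by flow cytometric bead array, IFN-α by ELISA.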
# [7] = target: T3, TLR7 and TLR8 (Homo sapiens); assay: Agonist activity at TLR7/TLR8 in human PBMC assessed as induction of TNF-alpha production at 22.5 uM after 24 hrs by flow cytometric analysis; type: protein assay; method in brief: as §2
# [8] = target: T3, TLR7 and TLR8 (Homo sapiens); assay: Agonist activity at TLR7/TLR8 in human PBMC assessed as induction of IFN-gamma production at 22.5 uM after 24 hrs by flow cytometric analysis; type: protein assay; method in brief: as §2
# [9] = target: T4, Toll-like receptor 7 (Homo sapiens, UniProt Q9NYK1); assay: Agonist activity at human TLR-7 expressed in HEK293 cells after 24 hrs by SEAP reporter gene assay; type: cell-based
# T4 sequence (Q9NYK1 whole entry): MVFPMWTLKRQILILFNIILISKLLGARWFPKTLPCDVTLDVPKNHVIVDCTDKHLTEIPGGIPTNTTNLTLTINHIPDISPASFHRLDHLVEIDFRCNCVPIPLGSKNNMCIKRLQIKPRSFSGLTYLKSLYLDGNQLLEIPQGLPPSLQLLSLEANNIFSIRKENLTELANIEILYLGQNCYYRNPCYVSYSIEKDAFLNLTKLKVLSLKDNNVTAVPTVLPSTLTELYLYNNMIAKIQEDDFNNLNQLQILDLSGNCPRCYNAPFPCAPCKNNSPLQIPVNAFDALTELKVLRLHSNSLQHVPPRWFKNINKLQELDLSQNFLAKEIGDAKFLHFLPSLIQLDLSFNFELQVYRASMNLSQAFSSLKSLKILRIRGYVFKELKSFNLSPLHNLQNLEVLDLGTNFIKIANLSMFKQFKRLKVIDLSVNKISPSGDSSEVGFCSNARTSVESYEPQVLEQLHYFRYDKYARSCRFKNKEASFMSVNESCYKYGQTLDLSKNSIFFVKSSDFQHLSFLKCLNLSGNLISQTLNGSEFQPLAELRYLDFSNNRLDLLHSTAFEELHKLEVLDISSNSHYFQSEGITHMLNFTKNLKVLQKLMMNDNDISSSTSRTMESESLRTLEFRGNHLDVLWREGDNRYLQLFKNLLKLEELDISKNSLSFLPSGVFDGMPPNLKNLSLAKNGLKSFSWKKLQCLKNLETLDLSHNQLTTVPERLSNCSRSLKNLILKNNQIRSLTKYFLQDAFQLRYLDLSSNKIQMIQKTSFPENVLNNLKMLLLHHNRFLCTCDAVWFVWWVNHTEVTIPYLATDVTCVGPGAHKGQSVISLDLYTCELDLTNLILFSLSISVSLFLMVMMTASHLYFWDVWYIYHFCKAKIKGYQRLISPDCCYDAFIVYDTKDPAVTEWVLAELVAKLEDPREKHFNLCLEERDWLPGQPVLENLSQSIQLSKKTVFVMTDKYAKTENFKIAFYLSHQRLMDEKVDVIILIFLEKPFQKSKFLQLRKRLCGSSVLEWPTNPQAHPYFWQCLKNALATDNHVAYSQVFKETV
# T1 sequence (P58681 whole entry, looked up): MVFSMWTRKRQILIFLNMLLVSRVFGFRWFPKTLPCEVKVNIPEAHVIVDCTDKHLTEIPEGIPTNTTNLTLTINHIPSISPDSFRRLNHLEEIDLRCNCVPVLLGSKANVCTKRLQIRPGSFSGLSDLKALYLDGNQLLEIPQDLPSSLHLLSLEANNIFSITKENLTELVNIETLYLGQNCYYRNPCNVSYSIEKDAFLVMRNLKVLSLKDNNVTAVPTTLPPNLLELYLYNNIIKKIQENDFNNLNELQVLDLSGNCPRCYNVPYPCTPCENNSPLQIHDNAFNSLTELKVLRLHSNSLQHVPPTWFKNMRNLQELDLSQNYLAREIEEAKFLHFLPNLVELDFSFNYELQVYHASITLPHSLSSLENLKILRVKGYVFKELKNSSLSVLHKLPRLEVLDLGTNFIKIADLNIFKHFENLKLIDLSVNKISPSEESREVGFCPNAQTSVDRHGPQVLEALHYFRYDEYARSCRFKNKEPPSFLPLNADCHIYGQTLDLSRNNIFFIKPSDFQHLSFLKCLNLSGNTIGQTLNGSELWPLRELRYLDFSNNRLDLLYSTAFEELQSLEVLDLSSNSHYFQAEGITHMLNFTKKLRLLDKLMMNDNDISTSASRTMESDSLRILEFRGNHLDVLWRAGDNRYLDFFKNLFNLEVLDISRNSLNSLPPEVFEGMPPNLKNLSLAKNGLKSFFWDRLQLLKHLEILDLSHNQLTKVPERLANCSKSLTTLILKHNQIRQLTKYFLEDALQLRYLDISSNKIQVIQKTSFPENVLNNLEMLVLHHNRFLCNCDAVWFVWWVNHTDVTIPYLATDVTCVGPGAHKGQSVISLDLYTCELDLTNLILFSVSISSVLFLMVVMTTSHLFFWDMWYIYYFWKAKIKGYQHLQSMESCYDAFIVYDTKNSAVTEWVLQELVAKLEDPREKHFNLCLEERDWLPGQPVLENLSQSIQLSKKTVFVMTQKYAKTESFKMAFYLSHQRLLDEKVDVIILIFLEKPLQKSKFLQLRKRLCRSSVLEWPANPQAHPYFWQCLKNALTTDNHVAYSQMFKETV
# T1 sequence (P58682 whole entry, looked up): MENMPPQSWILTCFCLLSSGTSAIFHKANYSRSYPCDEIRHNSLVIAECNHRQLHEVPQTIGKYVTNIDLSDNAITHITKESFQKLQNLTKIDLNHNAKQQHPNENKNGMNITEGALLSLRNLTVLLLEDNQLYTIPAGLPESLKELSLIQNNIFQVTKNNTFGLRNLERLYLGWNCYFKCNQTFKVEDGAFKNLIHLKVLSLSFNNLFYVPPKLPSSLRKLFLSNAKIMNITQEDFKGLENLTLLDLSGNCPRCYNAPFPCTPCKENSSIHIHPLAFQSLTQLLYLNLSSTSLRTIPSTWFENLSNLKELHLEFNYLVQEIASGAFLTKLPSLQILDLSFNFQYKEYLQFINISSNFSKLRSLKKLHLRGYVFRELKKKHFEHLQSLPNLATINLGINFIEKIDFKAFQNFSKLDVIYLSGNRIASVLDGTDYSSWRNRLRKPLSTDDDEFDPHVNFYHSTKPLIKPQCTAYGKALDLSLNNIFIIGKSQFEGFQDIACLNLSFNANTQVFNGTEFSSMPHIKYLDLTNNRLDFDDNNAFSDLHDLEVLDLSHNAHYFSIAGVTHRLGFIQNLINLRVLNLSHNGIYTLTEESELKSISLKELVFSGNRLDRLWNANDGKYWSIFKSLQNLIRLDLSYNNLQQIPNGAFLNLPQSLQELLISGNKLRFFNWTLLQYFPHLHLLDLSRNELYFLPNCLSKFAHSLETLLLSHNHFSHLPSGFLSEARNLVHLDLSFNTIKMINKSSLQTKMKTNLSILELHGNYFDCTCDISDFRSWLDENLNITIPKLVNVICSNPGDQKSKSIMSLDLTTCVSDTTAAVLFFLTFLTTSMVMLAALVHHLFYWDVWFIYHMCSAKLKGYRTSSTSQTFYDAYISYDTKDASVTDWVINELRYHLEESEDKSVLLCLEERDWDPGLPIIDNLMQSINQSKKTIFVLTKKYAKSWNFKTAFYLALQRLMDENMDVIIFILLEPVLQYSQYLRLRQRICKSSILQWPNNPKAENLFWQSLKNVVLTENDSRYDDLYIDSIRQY
Activity [1] [pg/mL],Activity [2] [pg/mL],Activity [3] [pg/mL],Activity [4] [pg/mL],EC50 [5],Activity [6],Activity [7],Activity [8],EC50 ([9]; read-out: EC50) [µM],EC50 ([9]; hek293),Structure (SMILES)
109,290,18,1210,–,–,–,–,–,–,CCCCc1nc2c(N)nc3cc(C(=O)OC)ccc3c2n1CCO
11,78,24,1170,Not Active,–,–,–,–,–,CCc1nc2c(N)nc3cc(C(=O)OC)ccc3c2n1CC(C)(C)O
275,533,22,1200,–,Active,Active,Active,–,–,CCCCc1nc2c(N)nc3cc(C(=O)OC)ccc3c2n1CC(C)O (racemic)
13,73,27,819,Not Active,–,–,–,–,–,COC(=O)c1ccc2c(c1)nc(N)c1nc(C)n(CC(C)(C)O)c12
301,597,25,1190,–,Active,Active,Active,–,–,CCCCc1nc2c(N)nc3cc(C(=O)OC)ccc3c2n1C[C@H](C)O
60,500,15,971,Not Active,–,–,–,–,–,COC(=O)c1ccc2c(c1)nc(N)c1nc(Cc3ccccc3)n(CC(C)(C)O)c12
1010,312,37,1810,–,Active,Active,Active,–,–,CCCCCc1nc2c(N)nc3cc(C(=O)OC)ccc3c2n1CC(C)(C)O
108,393,24,1100,–,–,–,–,1.5,–,CCCCc1nc2c(N)nc3cc(C(=O)OC)ccc3c2n1CC(C)(C)O
104,136,25,2240,–,–,–,–,–,–,CCCCc1nc2c(N)nc3cc(C(=O)OC)ccc3c2n1CCOCc1ccccc1
484,267,22,1370,Not Active,–,–,–,–,–,CCCCc1nc2c(N)nc3cc(C(=O)OC)ccc3c2n1CCOC
33,365,23,1170,Not Active,–,–,–,–,–,CCCc1nc2c(N)nc3cc(C(=O)OC)ccc3c2n1CC(C)(C)O
16,236,49,1740,–,–,Active,–,–,–,CCOCc1nc2c(N)nc3ccccc3c2n1CC(C)(C)O
6,8,9,40,Not Active,–,–,–,–,Not Active,COC(=O)c1ccc2c(c1)nc(N)c1ncn(CC(C)(C)O)c12
157,416,20,1160,–,Active,Active,Active,–,–,CCCCc1nc2c(N)nc3cc(C(=O)OC)ccc3c2n1C[C@@H](C)O
19,133,17,308,Not Active,–,–,–,10.7,–,CC(C)Cn1cnc2c(N)nc3ccccc3c21 [IMIQUIMOD]
